Measured values: article PMC8418994 (Structure (London, England : 1993), 2021)

How the values were obtained:
[1] = test system: [Y473E]-PPARγ LBD; test: TR-FRET coregulator interaction assay; format: biochemical, human
[2] = test system: [Y473E]-PPARγ LBD; test: Isothermal titration calorimetry; format: binding, human; details: ITC at 25°C; Figure S7; in words
Outline: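 Human PPARγ LBD Y473E mutant (residues 203–477), expressed His-tagged in E. coli BL21(DE3), purified by Ni-NTA and gel filtration. Protein at 30 μM in the cell; test compound at 300 μM in the syringe. Both in 20 mM potassium phosphate pH 7.4, 50 mM KCl, 5 mM TCEP, 0.5 mM EDTA, 0.17% DMSO. A 0.4 μL pre-injection, then nineteen 2 μL injections at 25°C, stirring 1200 rpm.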

[3] = target: T1, PPARγ LBD (Homo sapiens, UniProt P37231); test: TR-FRET fluorescent tracer ligand displacement assay; format: binding
T1 sequence (P37231 203-477 isoform P37231-2): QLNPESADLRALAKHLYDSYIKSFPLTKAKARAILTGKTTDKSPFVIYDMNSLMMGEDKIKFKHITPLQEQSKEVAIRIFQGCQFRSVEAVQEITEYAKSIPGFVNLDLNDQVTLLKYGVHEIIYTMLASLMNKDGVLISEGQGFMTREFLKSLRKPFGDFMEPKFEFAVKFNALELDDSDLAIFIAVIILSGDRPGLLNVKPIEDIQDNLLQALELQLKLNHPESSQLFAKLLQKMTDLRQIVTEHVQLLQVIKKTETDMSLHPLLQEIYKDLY

SMILES	concentration-dependent effect on interaction of the TRAP220/MED1 coactivator peptide [1]	binding affinity to [Y473E]-PPARγ LBD [2]	Ki [3] [nM]
CN(CCOc1ccc(C[C@H](Nc2ccccc2C(=O)c2ccccc2)C(=O)O)cc1)c1ccccn1 [GW1929]	essentially no concentration-dependent effect	reasonably high affinity	
Cc1oc(-c2ccccc2)nc1CCC(=O)c1ccc(CC2SC(=O)NC2=O)cc1 (stereo not drawn) [darglitazone]			≤ 1
